Results published in ChEMBL document CHEMBL4028872, “Structure-Activity Relationship, Pharmacological Characterization, and Molecular Modeling of Noncompetitive Inhibitors of the Betaine/γ-Aminobutyric Acid Transporter 1 (BGT1)” (J Med Chem, 2017).
Values after ≈ are worked out from the molar mass of the structure shown. Active and inactive are the calls of the source. The calls are words filed in the database; no cut-off is given here.

What was measured:
[1] = Solubility of compound in pH 7.4 phosphate buffer after 24 hrs by HPLC-UV method; type: physicochemical
[2] = target: T1, Sodium- and chloride-dependent GABA transporter 3 (Homo sapiens, UniProt P48066); assay: Inhibition of human GAT3 expresses in tsA201 cells assessed as reduction in [3H]GABA uptake after 3 mins by scintillation counting method; type: cell-based
T1 sequence (P48066 whole entry): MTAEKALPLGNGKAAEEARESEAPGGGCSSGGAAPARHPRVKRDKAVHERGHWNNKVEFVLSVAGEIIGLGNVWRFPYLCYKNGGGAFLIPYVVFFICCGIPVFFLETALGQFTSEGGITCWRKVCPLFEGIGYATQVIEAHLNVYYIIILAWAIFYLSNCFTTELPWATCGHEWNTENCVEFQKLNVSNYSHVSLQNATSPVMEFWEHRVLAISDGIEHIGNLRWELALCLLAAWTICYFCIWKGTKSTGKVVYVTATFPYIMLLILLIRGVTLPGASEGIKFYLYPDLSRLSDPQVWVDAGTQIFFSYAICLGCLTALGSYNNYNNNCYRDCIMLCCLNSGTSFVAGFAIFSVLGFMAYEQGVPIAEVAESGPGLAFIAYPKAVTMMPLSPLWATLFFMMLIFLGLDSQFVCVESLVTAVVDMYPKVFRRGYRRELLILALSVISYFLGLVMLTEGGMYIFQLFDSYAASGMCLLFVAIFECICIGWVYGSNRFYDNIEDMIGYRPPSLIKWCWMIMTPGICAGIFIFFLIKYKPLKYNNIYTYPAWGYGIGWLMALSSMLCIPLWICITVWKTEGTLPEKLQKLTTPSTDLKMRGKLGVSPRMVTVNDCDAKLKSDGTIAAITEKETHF
How it was run: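 Wild-type human GAT transiently expressed in tsA201 cells via pcDNA5/FRT and PolyFect. Uptake of 30 nM [3H]GABA was run for 3 min at 37 °C in HBSS/20 mM HEPES with 1 mM CaCl2 and 1 mM MgCl2, pH 7.4, across a range of test concentrations. Ice-cold washes were followed by scintillation counting. IC50 was obtained by sigmoidal variable-slope fitting, reported as mean pIC50 ± S.E.M.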

GABA transporter 2 = target: T2, GABA transporter 2 (Mus musculus, UniProt P31651); assay: Inhibition of mouse BGT1 expressed in HEK293 cells assessed as reduction in [3H]GABA uptake after 3 mins by scintillation counting method; type: cell-based; conditions: read-out: IC50
T2 sequence (P31651 whole entry): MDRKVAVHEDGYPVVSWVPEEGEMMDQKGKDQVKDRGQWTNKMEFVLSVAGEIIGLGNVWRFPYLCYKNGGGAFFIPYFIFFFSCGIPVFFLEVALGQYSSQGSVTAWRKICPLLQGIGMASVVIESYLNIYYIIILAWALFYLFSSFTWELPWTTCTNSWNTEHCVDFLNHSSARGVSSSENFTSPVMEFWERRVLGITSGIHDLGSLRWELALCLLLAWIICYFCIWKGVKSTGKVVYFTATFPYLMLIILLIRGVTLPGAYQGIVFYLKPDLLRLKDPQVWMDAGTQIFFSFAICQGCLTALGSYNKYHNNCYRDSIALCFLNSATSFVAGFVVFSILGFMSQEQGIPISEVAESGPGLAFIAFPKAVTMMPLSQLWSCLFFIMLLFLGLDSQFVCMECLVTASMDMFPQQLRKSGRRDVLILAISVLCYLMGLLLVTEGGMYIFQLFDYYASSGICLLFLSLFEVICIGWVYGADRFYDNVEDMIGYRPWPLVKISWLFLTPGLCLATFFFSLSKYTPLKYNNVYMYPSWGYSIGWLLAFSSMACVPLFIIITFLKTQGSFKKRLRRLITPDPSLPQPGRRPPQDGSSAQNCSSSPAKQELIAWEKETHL
How it was run: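 HEK293 lines stably expressing a single mouse GAT subtype, kept under blasticidin-S (5 µg/mL) selection. Cells were assayed about 24 h after plating with 30 nM [3H]GABA plus varying compound concentrations for 3 min at 37 °C in HBSS buffered with 20 mM HEPES (1 mM CaCl2, 1 mM MgCl2, pH 7.4). Cells were washed ice-cold and radioactivity counted. IC50 came from sigmoidal variable-slope fits.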

GABA transporter 3 = target: T3, GABA transporter 3 (Mus musculus, UniProt P31649); assay: Inhibition of mouse GAT2 expressed in HEK293 cells assessed as reduction in [3H]GABA uptake after 3 mins by scintillation counting method; type: cell-based
T3 sequence (P31649 whole entry): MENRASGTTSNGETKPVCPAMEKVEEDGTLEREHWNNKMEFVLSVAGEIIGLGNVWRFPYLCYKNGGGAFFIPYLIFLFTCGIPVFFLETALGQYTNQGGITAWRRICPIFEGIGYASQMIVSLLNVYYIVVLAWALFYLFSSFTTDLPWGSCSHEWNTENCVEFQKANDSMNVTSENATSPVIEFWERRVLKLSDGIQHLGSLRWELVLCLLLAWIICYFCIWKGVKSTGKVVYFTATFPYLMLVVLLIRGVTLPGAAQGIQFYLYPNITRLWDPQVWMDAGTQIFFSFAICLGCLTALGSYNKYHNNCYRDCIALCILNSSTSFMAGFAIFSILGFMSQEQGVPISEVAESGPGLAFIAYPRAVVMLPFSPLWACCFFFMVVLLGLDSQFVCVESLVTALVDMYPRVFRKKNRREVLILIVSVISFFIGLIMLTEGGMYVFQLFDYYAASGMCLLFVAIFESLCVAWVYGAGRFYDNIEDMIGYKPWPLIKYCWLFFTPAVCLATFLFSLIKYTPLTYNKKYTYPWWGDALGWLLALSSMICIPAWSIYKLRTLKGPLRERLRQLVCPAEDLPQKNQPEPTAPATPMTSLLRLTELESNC
How it was run: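 HEK293 cells stably expressing mouse GAT2 were kept under blasticidin-S (5 µg/mL) selection. Ice-cold washes preceded scintillation counting. IC50 came from a variable-slope sigmoidal fit.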

[3] = target: D(2) dopamine receptor (Homo sapiens) (UniProt P14416); assay: Displacement of [3H]N-methylspiperone from human Dopamine receptor D2 receptor expressed in fibroblast cell membranes at 10 uM after 90 mins by scintillation counting method
Chain of D(2) dopamine receptor (Homo sapiens) (P14416 whole entry): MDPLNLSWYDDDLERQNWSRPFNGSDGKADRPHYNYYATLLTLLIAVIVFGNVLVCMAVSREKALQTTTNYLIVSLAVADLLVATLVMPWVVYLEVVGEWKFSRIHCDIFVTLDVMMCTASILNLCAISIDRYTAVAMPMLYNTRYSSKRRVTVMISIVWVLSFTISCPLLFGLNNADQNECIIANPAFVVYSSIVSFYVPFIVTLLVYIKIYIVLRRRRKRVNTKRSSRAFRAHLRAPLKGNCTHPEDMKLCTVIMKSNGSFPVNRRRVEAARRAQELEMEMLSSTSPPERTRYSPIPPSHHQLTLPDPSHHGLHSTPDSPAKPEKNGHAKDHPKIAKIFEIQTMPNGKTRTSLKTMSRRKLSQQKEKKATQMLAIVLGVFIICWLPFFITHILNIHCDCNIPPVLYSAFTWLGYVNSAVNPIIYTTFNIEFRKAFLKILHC

[4] = target: Sodium- and chloride-dependent betaine transporter (Homo sapiens, UniProt P48065, Y453S); assay: Inhibition of human BGT1 Y453S mutant expressed in tsA201 cells assessed as reduction in [3H]GABA uptake after 3 mins by scintillation counting method; type: cell-based
Chain of Sodium- and chloride-dependent betaine transporter (P48065 whole entry Y453S): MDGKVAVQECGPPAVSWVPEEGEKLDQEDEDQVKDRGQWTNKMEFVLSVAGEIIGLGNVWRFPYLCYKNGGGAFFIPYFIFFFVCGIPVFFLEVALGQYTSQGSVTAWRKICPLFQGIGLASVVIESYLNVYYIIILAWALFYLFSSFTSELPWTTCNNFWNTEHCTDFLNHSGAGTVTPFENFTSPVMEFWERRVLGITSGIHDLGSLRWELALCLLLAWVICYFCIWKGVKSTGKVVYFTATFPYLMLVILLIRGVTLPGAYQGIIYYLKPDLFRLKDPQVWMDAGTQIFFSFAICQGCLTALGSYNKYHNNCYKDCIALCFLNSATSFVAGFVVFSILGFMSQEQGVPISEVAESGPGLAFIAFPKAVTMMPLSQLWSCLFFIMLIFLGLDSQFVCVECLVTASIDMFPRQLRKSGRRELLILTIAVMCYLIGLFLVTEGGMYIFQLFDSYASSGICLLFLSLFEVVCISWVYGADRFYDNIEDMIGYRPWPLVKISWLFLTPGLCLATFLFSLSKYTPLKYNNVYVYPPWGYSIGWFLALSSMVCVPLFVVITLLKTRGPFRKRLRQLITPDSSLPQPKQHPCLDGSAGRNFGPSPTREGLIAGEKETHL
How it was run: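 tsA201 cells transiently transfected with wild-type or mutant human BGT1 (PolyFect) were plated about 24 h before assay. Three ice-cold washes followed, then scintillation counting.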

[5] = target: Sodium- and chloride-dependent GABA transporter 3 (Homo sapiens, UniProt P48066, S468Y); assay: Inhibition of human GAT3 S468Y mutant expresses in tsA201 cells assessed as reduction in [3H]GABA uptake after 3 mins by scintillation counting method; type: cell-based
Chain of Sodium- and chloride-dependent GABA transporter 3 (Homo sapiens, UniProt P48066, S468Y) (P48066 whole entry S468Y): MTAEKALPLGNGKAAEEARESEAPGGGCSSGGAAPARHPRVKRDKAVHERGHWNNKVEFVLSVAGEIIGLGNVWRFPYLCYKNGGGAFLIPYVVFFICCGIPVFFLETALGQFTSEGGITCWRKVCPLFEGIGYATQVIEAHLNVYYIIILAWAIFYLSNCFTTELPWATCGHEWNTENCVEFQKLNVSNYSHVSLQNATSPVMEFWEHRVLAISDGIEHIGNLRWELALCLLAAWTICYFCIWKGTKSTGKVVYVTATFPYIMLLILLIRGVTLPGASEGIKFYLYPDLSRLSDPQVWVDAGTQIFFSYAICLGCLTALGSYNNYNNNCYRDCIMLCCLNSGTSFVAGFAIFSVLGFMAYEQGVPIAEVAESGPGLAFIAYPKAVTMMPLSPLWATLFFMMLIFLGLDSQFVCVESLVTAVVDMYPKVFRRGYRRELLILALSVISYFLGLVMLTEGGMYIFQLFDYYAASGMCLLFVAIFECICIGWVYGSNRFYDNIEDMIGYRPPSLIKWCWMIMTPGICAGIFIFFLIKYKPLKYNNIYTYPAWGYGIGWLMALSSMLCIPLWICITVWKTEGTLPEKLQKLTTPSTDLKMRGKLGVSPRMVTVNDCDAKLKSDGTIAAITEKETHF
How it was run: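 Site-directed mutant transporters transiently transfected (PolyFect) into tsA201 cells, plated and used about 24 h later. Cells were washed with HBSS containing 20 mM HEPES, 1 mM CaCl2 and 1 mM MgCl2, pH 7.4. Uptake of 30 nM [3H]GABA was run with varied inhibitor concentrations for 3 min at 37 °C, then three ice-cold washes and scintillation counting. IC50 was taken from variable-slope sigmoidal fits. Triplicates, at least three independent experiments.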

SMILES: O=C(NC1CCN(Cc2ccccc2)CC1)c1ccc(Cl)nc1Cl
- solubility at 24 h [1]: 610 µg/mL (≈ 1670 µM)
- IC50 ([2]; read-out: IC50): > 1000 µM
- IC50 (GABA transporter 2): 37 µM
- IC50 (GABA transporter 3): > 400 µM
- inhibition [3]: inactive
- IC50 [4]: 25 µM
- IC50 [5]: > 1000 µM

SMILES: O=C(NC1CCN(Cc2ccccc2)CC1)c1ccc(Cl)cc1Cl
- solubility at 24 h [1]: 40 µg/mL (≈ 110 µM)
- IC50 [2]: > 100 µM
- IC50 (GABA transporter 2): 32 µM
- IC50 (GABA transporter 3): > 200 µM
- inhibition [3]: Active
- IC50 [4]: 19 µM
- IC50 [5]: > 300 µM
